Experiments:
[1] = system: UACC-257; assay: Growth inhibition of human UACC257 cells assessed as cell growth at 10 uM after 48 hrs by sulforhodamine B assay; format: functional; conditions: UACC-257, 48 h, read-out: Activity
In short: (§1)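 NCI 60-cell-line panel from nine tumour types (leukaemia, lung, colon, CNS, melanoma, ovarian, renal, prostate, breast). Each compound was added at one single concentration, and cultures were incubated for 48 h. Results are reported as percent growth inhibition.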

[2] = system: U-251; assay: Growth inhibition of human U251 cells assessed as cell growth at 10 uM after 48 hrs by sulforhodamine B assay; format: functional; conditions: U-251, 48 h, read-out: Activity; in short: as §1
[3] = system: 786-0; assay: Growth inhibition of human 786-0 cells assessed as cell growth at 10 uM after 48 hrs by sulforhodamine B assay; format: functional; conditions: 786-0, 48 h, read-out: Activity
In short: (§2)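 NCI 60-cell-line panel screen (nine cancer types). Compounds added at single concentration 10^-5 M, cultures incubated 48 h; growth inhibition percentages reported.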

[4] = system: COLO 205; assay: Growth inhibition of human COLO205 cells assessed as cell growth at 10 uM after 48 hrs by sulforhodamine B assay; format: functional; conditions: COLO 205, 48 h, read-out: Activity; in short: as §2
[5] = system: NCI-H322M; assay: Growth inhibition of human NCI-H322M cells assessed as cell growth at 10 uM after 48 hrs by sulforhodamine B assay; format: functional; conditions: read-out: Activity; in short: as §2
[6] = system: TK-10; assay: Growth inhibition of human TK10 cells assessed as cell growth at 10 uM after 48 hrs by sulforhodamine B assay; format: functional; conditions: TK-10, 48 h, read-out: Activity; in short: as §1
[7] = system: SK-MEL-2; assay: Growth inhibition of human SK-MEL-2 cells assessed as cell growth at 10 uM after 48 hrs by sulforhodamine B assay; format: functional; conditions: SK-MEL-2, 48 h, read-out: Activity; in short: as §2
[8] = system: T47D; assay: Growth inhibition of human T47D cells assessed as cell growth at 10 uM after 48 hrs by sulforhodamine B assay; format: functional; conditions: read-out: Activity; in short: as §1
[9] = system: OVCAR-8; assay: Growth inhibition of human OVCAR8 cells assessed as cell growth at 10 uM after 48 hrs by sulforhodamine B assay; format: functional; conditions: OVCAR-8, 48 h, read-out: Activity; in short: as §2
[10] = system: SF-268; assay: Growth inhibition of human SF268 cells assessed as cell growth at 10 uM after 48 hrs by sulforhodamine B assay; format: functional; conditions: SF-268, 48 h, read-out: Activity; in short: as §2
[11] = system: NCI-H522; assay: Growth inhibition of human NCI-H522 cells assessed as cell growth at 10 uM after 48 hrs by sulforhodamine B assay; format: functional; conditions: NCI-H522, 48 h, read-out: Activity; in short: as §2
[12] = system: MCF7; assay: Growth inhibition of human MCF7 cells assessed as cell growth at 10 uM after 48 hrs by sulforhodamine B assay; format: functional; conditions: MCF7, 48 h, read-out: Activity; in short: as §2
[13] = system: HOP-92; assay: Growth inhibition of human HOP92 cells assessed as cell growth at 10 uM after 48 hrs by sulforhodamine B assay; format: functional; conditions: HOP-92, 48 h, read-out: Activity; in short: as §2
[14] = system: SF-295; assay: Growth inhibition of human SF295 cells assessed as cell growth at 10 uM after 48 hrs by sulforhodamine B assay; format: functional; conditions: SF-295, 48 h, read-out: Activity; in short: as §2
[15] = system: OVCAR-4; assay: Growth inhibition of human OVCAR4 cells assessed as cell growth at 10 uM after 48 hrs by sulforhodamine B assay; format: functional; conditions: OVCAR-4, 48 h, read-out: Activity; in short: as §2
[16] = system: CAKI-1; assay: Growth inhibition of human CAKI-1 cells assessed as cell growth at 10 uM after 48 hrs by sulforhodamine B assay; format: functional; conditions: CAKI-1, 48 h, read-out: Activity; in short: as §2
[17] = system: M14; assay: Growth inhibition of human M14 cells assessed as cell growth at 10 uM after 48 hrs by sulforhodamine B assay; format: functional; conditions: M14, 48 h, read-out: Activity; in short: as §2
[18] = system: LOX IMVI; assay: Growth inhibition of human LOXIMVI cells assessed as cell growth at 10 uM after 48 hrs by sulforhodamine B assay; format: functional; conditions: read-out: Activity; in short: as §2
[19] = Inhibition of beta tubulin polymerisation in human HepG2 cells incubated for 2 hrs using TMB substrate by ELISA; format: cell-based; conditions: HepG2, 2 h
[20] = system: SF-539; assay: Growth inhibition of human SF539 cells assessed as cell growth at 10 uM after 48 hrs by sulforhodamine B assay; format: functional; conditions: SF-539, 48 h, read-out: Activity; in short: as §2
[21] = system: KM12; assay: Growth inhibition of human KM12 cells assessed as cell growth at 10 uM after 48 hrs by sulforhodamine B assay; format: functional; conditions: KM12, 48 h, read-out: Activity; in short: as §2
[22] = system: PC-3; assay: Growth inhibition of human PC3 cells assessed as cell growth at 10 uM after 48 hrs by sulforhodamine B assay; format: functional; conditions: PC-3, 48 h, read-out: Activity; in short: as §2
[23] = system: NCI-H226; assay: Growth inhibition of human NCI-H226 cells assessed as cell growth at 10 uM after 48 hrs by sulforhodamine B assay; format: functional; conditions: NCI-H226, 48 h, read-out: Activity; in short: as §2
[24] = system: HL-60; assay: Cytotoxicity in human HL60 cells assessed as reduction in cell viability incubated for 48 hrs by MTT assay; format: functional, cell-based; conditions: HL-60, 48 h
In short: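 HepG2 and HL60 (ATCC) grown in DMEM with 10% FBS, 2 mM L-glutamine, penicillin/streptomycin, amphotericin B at 37 °C, 5% CO2. Samples dissolved in DMSO, diluted thousandfold in assay. Cells seeded in serum-free medium, treated with serial concentrations 48 h; MTT 4 h, formazan dissolved in acidified isopropanol, A570. Triplicates averaged; viability relative to untreated/vehicle control.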

[25] = system: HepG2; assay: Inhibition of beta tubulin polymerisation in human HepG2 cells incubated for 2 hrs using TMB substrate by ELISA relative to untreated control; format: cell-based; design: concentration or dose not given beside the values; conditions: dose or concentration not given here
[26] = system: SW-620; assay: Growth inhibition of human SW620 cells assessed as cell growth at 10 uM after 48 hrs by sulforhodamine B assay; format: functional; conditions: SW-620, 48 h, read-out: Activity; in short: as §1
[27] = system: SK-MEL-28; assay: Growth inhibition of human SK-MEL-28 cells assessed as cell growth at 10 uM after 48 hrs by sulforhodamine B assay; format: functional; conditions: SK-MEL-28, 48 h, read-out: Activity; in short: as §2
[28] = system: SK-MEL-5; assay: Growth inhibition of human SK-MEL-5 cells assessed as cell growth at 10 uM after 48 hrs by sulforhodamine B assay; format: functional; conditions: SK-MEL-5, 48 h, read-out: Activity; in short: as §2
[29] = system: SN12C; assay: Growth inhibition of human SN12C cells assessed as cell growth at 10 uM after 48 hrs by sulforhodamine B assay; format: functional; conditions: read-out: Activity; in short: as §1
[30] = system: UACC-62; assay: Growth inhibition of human UACC62 cells assessed as cell growth at 10 uM after 48 hrs by sulforhodamine B assay; format: functional; conditions: UACC-62, 48 h, read-out: Activity; in short: as §1
[31] = system: K562; assay: Growth inhibition of human K562 cells assessed as cell growth at 10 uM after 48 hrs by sulforhodamine B assay; format: functional; conditions: K562, 48 h, read-out: Activity; in short: as §2
[32] = system: HCC 2998; assay: Growth inhibition of human HCC2998 cells assessed as cell growth at 10 uM after 48 hrs by sulforhodamine B assay; format: functional; conditions: HCC 2998, 48 h, read-out: Activity; in short: as §2

Structure (SMILES)	growth at 10 µM [1] [%]	growth at 10 µM [2] [%]	growth at 10 µM [3] [%]	growth at 10 µM [4] [%]	growth at 10 µM [5] [%]	growth at 10 µM [6] [%]	growth at 10 µM [7] [%]	growth at 10 µM [8] [%]	growth at 10 µM [9] [%]	growth at 10 µM [10] [%]	growth at 10 µM [11] [%]	growth at 10 µM [12] [%]	growth at 10 µM [13] [%]	growth at 10 µM [14] [%]	growth at 10 µM [15] [%]	growth at 10 µM [16] [%]	growth at 10 µM [17] [%]	growth at 10 µM [18] [%]	IC50 [19] [µM]	growth at 10 µM [20] [%]	also measured
CCOc1ccc(-n2nc(C(=O)Nc3ccccc3)nc2-c2cc(OC)c(OC)c(OC)c2)cc1	66.4	36.1	69.4	22.1	67.6	72.5	37.7	39.4	61.6	76.5	22.8	37	46	34	59.5	51.6	38	55.8	41.8	62	growth at 10 µM [21]: 27.5%; growth at 10 µM [22]: 44.9%; growth at 10 µM [23]: 80%; IC50 [24]: 1.28 µM; inhibition [25]: 42.7%; growth at 10 µM [26]: 36.1%
COc1cccc(-n2nc(C(=O)Nc3ccccc3)nc2-c2cc(OC)c(OC)c(OC)c2)c1	103	93.6	79.4	104	81.1	53.2	98	62.2	101	88.6	65.5	91.6	97.9	91.9	81.8	73.6	102	102	6.5	93.6	growth at 10 µM [27]: 96.6%; growth at 10 µM [28]: 93.8%; growth at 10 µM [29]: 100%; growth at 10 µM [30]: 95.3%; growth at 10 µM [31]: 121%; growth at 10 µM [32]: 87.3%; growth at 10 µM [21]: 96.6%; growth at 10 µM [22]: 90%; growth at 10 µM [23]: 96.9%; IC50 [24]: > 100 µM; inhibition [25]: 62.3%; growth at 10 µM [26]: 100%
CCOc1ccc(-n2nc(C(=O)NCc3ccccc3OC)nc2-c2cc(OC)c(OC)c(OC)c2)cc1	62.7	42.5	41.5	30.3	52.4	46.5	41.5	17	43.7	54.1	35.7	22.1	29	34.8	23.4	25.9	42.1	36.3	0.6	49.2	growth at 10 µM [27]: 36.6%; growth at 10 µM [28]: -1.22%; growth at 10 µM [29]: 39.7%; growth at 10 µM [30]: 37%; growth at 10 µM [31]: 22.1%; growth at 10 µM [32]: 57.5%; growth at 10 µM [21]: 33.8%; growth at 10 µM [22]: 24.6%; growth at 10 µM [23]: 62.5%; IC50 [24]: 0.6 µM; inhibition [25]: 85.6%; growth at 10 µM [26]: 58%
CCOc1ccc(-n2nc(C(=O)Nc3cccc(OC)c3)nc2-c2cc(OC)c(OC)c(OC)c2)cc1	94.7	78.5	84.8	66.6	79.8	93.6	86.9	58.5	53.1	80.7	57.9	83.5	67.2	68.5	75.1	72.5	83.7	80.8	36.8	90.2	growth at 10 µM [21]: 71.2%; growth at 10 µM [22]: 59%; growth at 10 µM [23]: 77.3%; IC50 [24]: 16.6 µM; inhibition [25]: 49.6%; growth at 10 µM [26]: 99.7%

Source: ChEMBL document CHEMBL4138126, “Synthesis, antiproliferative, anti-tubulin activity, and docking study of new 1,2,4-triazoles as potential combretastatin analogues” (Eur J Med Chem, 2017)
